Measured values pooled from the literature.
Lines come from different studies, so protocols differ. pEC50, pIC50: −log10 of the molar value.
Cell line: MCF7
Effect on: cell growth or viability

CC(=NNC(=O)c1ccncc1)c1ccc(Nc2nnc(-c3ccc(Cl)cc3)c3ccccc23)cc1 — viability (MTT; 2.5 µM, 24 h): 5.58%
CC(=O)c1nn(-c2ccc(C)cc2)/c(=N/N=C(\C)c2ccc(NC(=O)c3ccccc3)cc2)s1 — viability (MTT; 78 nM): 44.9%
CO[C@H]1C[C@@H]2CC[C@@H](C)[C@@](O)(O2)C(=O)C(=O)N2CCCC[C@H]2C(=O)O[C@H]([C@H](C)C[C@@H]2CC[C@@H](OCCO)[C@H](OC)C2)CC(=O)[C@H](C)/C=C(\C)[C@@H](O)[C@@H](OC)C(=O)[C@H](C)C[C@H](C)/C=C/C=C/C=C/1C — pEC50 (5 days): 8.85
C[C@@H]1CC[C@@H]([C@@](C)(O)Cn2cnc3ccccc32)[C@H](OCc2ccccc2)C1 — inhibition (MTT; 10 µM, 72 h): 55.2%
CCOC(=O)c1nn(-c2cccc(Cl)c2)/c(=N/N=C(\C)c2ccc(NC(=O)c3ccc(Cl)cc3)cc2)s1 — viability (MTT; 1.25 µM): 3.36%
O=C(Nc1ccc(Oc2nnc(-c3ccc(Cl)cc3)c3ccccc23)cc1)c1cccc([N+](=O)[O-])c1 — cell death (MTT; 78 nM): 4.29%
CC(=O)Nc1ccc(/C(C)=N/N=c2\sc(C(C)=O)nn2-c2ccc(C)cc2)cc1 — viability (MTT; 0.625 µM): 86.4%
CC(=O)Nc1ccc(Oc2nnc(-c3ccc(Cl)cc3)c3ccccc23)cc1 — viability (MTT; 10 µM, 24 h): 5.75%
COc1ccc(-c2cc(-c3cc(OC)ccc3OC)c3c(=O)[nH]c(=O)[nH]c3n2)cc1 — pIC50 (MTT; 48 h): 4.84
C=C(COCc1ccccc1)[C@@H]1CC[C@@H](C)C[C@H]1OCc1ccccc1 — inhibition (MTT; 30 µM, 72 h): 40.3%
CC(=NNC(=O)c1ccccc1Br)c1ccc(Nc2nnc(-c3ccc(Cl)cc3)c3ccccc23)cc1 — cell death (MTT; 5 µM): 93.8%
C[C@@H]1CC[C@@H]([C@](O)(CNCc2ccccc2)COCc2ccccc2)[C@H](OCc2ccccc2)C1 — inhibition (MTT; 10 µM, 72 h): 84.1%
CC(=O)c1nn(-c2ccccc2Cl)/c(=N/N=C(\C)c2ccc(NC(=O)c3ccccc3)cc2)s1 — viability (MTT; 2.5 µM): 6.21%
C[C@@H]1CC[C@@H]([C@](O)(CNCc2ccccc2)COCc2ccc(F)cc2)[C@H](OCc2ccc(F)cc2)C1 — inhibition (MTT; 10 µM, 72 h): 95.7%
COc1ccc(-c2cc(-c3ccc(Cl)cc3)c3c(=O)n(C)c(=O)n(C)c3n2)cc1 — pIC50 (MTT; 48 h): 4.84
O=C(Nc1ccccc1)Nc1ccc(Oc2nnc(-c3ccc(Cl)cc3)c3ccccc23)cc1 — cell death (MTT; 2.5 µM): 96.7%
COc1cccc(CNC[C@@](C)(O)[C@@H]2CC[C@@H](C)C[C@H]2OCc2ccccc2)c1 — inhibition (MTT; 10 µM, 72 h): 76.8%
CCOC(=O)c1nn(-c2cccc(Cl)c2)/c(=N/N=C(\C)c2ccc(NC(=O)c3ccccc3)cc2)s1 — viability (MTT; 0.625 µM): 2.63%
C[C@@H]1CC[C@@H]([C@](O)(CNCc2ccc(F)cc2)COCc2ccc(F)cc2)[C@H](OCc2ccc(F)cc2)C1 — inhibition (MTT; 30 µM, 72 h): 97.2%
CC(=NNC(=O)c1ccc(N)cc1)c1ccc(Nc2nnc(-c3ccc(Cl)cc3)c3ccccc23)cc1 — cell death (MTT; 2.5 µM): 94.6%
